# Data reported in ChEMBL document CHEMBL4177770, “Discovery of MK-6169, a Potent Pan-Genotype Hepatitis C Virus NS5A Inhibitor with Optimized Activity against Common Resistance-Associated Substitutions” (J Med Chem, 2018).
# Positions count from the first letter of the chain named.
# Legend:
# [1] = AUC in Wistar Han rat at 10 mg/kg, po by LC/MS method; assay type: ADME, organism-based; details: in vivo
# Outline: (§1)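 Male Wistar Han rats, two per dosing group, dosed orally at 10 mg/kg in 10% TWEEN. Plasma was separated from collected blood by centrifugation and analysed by LC/MS.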
# [2] = Oral bioavailability in Wistar Han rat at 10 mg/kg by LC/MS method; assay type: ADME, organism-based; details: in vivo; outline: as §1
# [3] = Drug level in Wistar Han rat at 10 mg/kg, po measured at 24 hrs by LC/MS method; assay type: ADME, organism-based; details: in vivo, read-out: Drug uptake; outline: as §1
# [4] = target: T1, Nonstructural protein 5A (Hepatitis C virus) (UniProt Q5L478); assay: Inhibition of NS5A in HCV genotype 3a infected in HuH7 replicon cells assessed as decrease in viral replication after 3 days by RT-PCR method; assay type: cell-based; details: Hepatitis C virus subtype 3a
# T1 sequence (whole entry): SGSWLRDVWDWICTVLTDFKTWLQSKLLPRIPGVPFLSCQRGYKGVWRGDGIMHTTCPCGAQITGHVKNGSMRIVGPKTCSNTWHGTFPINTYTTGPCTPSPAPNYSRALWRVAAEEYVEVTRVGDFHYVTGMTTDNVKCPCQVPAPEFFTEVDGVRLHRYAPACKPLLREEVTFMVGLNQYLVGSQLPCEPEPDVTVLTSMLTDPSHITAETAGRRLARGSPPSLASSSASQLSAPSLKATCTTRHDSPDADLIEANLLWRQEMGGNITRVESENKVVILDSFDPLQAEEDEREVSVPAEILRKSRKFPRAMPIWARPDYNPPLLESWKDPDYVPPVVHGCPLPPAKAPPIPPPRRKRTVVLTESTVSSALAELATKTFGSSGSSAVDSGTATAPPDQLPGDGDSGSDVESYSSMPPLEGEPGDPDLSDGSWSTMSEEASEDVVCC
# [5] = target: T1, Nonstructural protein 5A (Hepatitis C virus); assay: Inhibition of NS5A L31M mutant in HCV genotype 2b infected in HuH7 replicon cells assessed as decrease in viral replication after 3 days by RT-PCR method; assay type: cell-based; details: Hepatitis C virus subtype 2b
# [6] = target: T1, Nonstructural protein 5A (Hepatitis C virus); assay: Inhibition of NS5A in HCV genotype 1a infected in HuH7 replicon cells assessed as decrease in viral replication after 3 days by RT-PCR method; assay type: cell-based; details: Hepatitis C virus subtype 1a
# [7] = Cmax in Wistar Han rat at 10 mg/kg, po by LC/MS method; assay type: ADME, organism-based; design: dose 10 mg/kg, route oral; details: in vivo; outline: as §1
# [8] = target: T1, Nonstructural protein 5A (Hepatitis C virus); assay: Inhibition of NS5A in HCV genotype 1b infected in HuH7 replicon cells assessed as decrease in viral replication after 3 days by RT-PCR method; assay type: cell-based; details: Hepatitis C virus subtype 1b
# [9] = system: T2, Nonstructural protein 5A (Hepatitis C virus), Q5L478 [Y93H]; assay: Inhibition of NS5A Y93H mutant in HCV genotype 1a infected in HuH7 replicon cells assessed as decrease in viral replication after 3 days by RT-PCR method; assay type: cell-based; details: Hepatitis C virus subtype 1a
# T2 sequence (whole entry): T1 sequence (whole entry) with Y93H
# [10] = target: T1, Nonstructural protein 5A (Hepatitis C virus); assay: Inhibition of NS5A in HCV genotype 4a infected in HuH7 replicon cells assessed as decrease in viral replication after 3 days by RT-PCR method; assay type: cell-based; details: Hepatitis C virus subtype 4a
# [11] = Half life in Wistar Han rat at 2 mg/kg, iv by LC/MS method; assay type: ADME, organism-based; details: in vivo
# Outline: (§2)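 Male Wistar Han rats, two per group, dosed IV at 2 mg/kg in 60% PEG200. Plasma was obtained by centrifuging the blood, and compound concentrations were measured by LC/MS.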
# [12] = Clearance in Wistar Han rat at 2 mg/kg, iv by LC/MS method; assay type: ADME, organism-based; details: in vivo; outline: as §2
# [13] = target: T1, Nonstructural protein 5A (Hepatitis C virus); assay: Inhibition of NS5A L31V mutant in HCV genotype 1a infected in HuH7 replicon cells assessed as decrease in viral replication after 3 days by RT-PCR method; assay type: cell-based; details: Hepatitis C virus subtype 1a
Structure (SMILES),AUC [1] [nM·h],bioavailability [2] [%],concentration at 24 h [3] [µM],EC90 [4] [pM],EC90 [5] [pM],EC90 [6] [pM],Cmax [7] [µM],EC90 [8] [pM],EC90 [9] [pM],EC90 [10] [pM],half-life [11] [h],clearance [12] [L/h/kg],EC90 [13] [pM]
COC(=O)N[C@H](C(=O)N1CCC[C@H]1c1ncc(-c2ccc3c(c2)cc2n3[C@H](c3ccc4c(c3)OCCN4C)Oc3cc(-c4cnc([C@@H]5CCCN5C(=O)[C@@H](NC(=O)OC)C5CCOCC5)[nH]4)cc(F)c3-2)[nH]1)C(C)C,100,0.8,0.001,17,54,71,0.016,7,73,9,3.8,0.78,
COC(=O)N[C@H](C(=O)N1CCC[C@H]1c1ncc(-c2cc(F)c3c(c2)O[C@@H](c2ccc4c(c2)O[C@@H](C)CC4)n2c-3cc3cc(-c4cnc([C@@H]5CCCN5C(=O)[C@@H](NC(=O)OC)[C@@H]5CCOC(C)(C)C5)[nH]4)ccc32)[nH]1)C(C)C,,,,8,102,5,,7,348,8,,,5
COC(=O)N[C@H](C(=O)N1CCC[C@H]1c1ncc(-c2cc(F)c3c(c2)O[C@@H](c2ccc(C4CC4)s2)n2c-3cc3cc(-c4cnc([C@@H]5CCCN5C(=O)[C@@H](NC(=O)OC)[C@H]5CCOC(C)(C)C5)[nH]4)ccc32)[nH]1)C(C)C,240,1.6,0.001,9,27,4,0.025,7,18,7,5.2,0.66,2
COC(=O)N[C@H](C(=O)N1CCC[C@H]1c1ncc(-c2cc(F)c3c(c2)O[C@@H](c2cc4c(s2)CCC4)n2c-3cc3cc(-c4cnc([C@@H]5CCCN5C(=O)[C@@H](NC(=O)OC)[C@@H]5CCOC(C)(C)C5)[nH]4)ccc32)[nH]1)C(C)C,1900,10.2,0.006,9,43,5,0.29,6,117,6,4.3,0.54,6
CCc1ncc([C@@H]2Oc3cc(-c4cnc([C@@H]5CCCN5C(=O)[C@@H](NC(=O)OC)C(C)C)[nH]4)cc(F)c3-c3cc4cc(-c5cnc([C@@H]6CCCN6C(=O)[C@@H](NC(=O)OC)[C@@H]6CCOC(C)(C)C6)[nH]5)ccc4n32)s1,50,0.8,0.001,6,41,6,0.01,5,17,4,5.3,1.74,5
COC(=O)N[C@H](C(=O)N1CCC[C@H]1c1ncc(-c2cc(F)c3c(c2)O[C@@H](c2ccc4c(c2)OCCC4)n2c-3cc3cc(-c4cnc([C@@H]5CCCN5C(=O)[C@@H](NC(=O)OC)[C@@H]5CCOC(C)(C)C5)[nH]4)ccc32)[nH]1)C(C)C,80,1.2,0.001,7,17,3,0.01,5,48,5,3.8,1.5,4
COC(=O)N[C@H](C(=O)N1CCC[C@H]1c1ncc(-c2cc(F)c3c(c2)O[C@@H](c2cnc(C(C)C)s2)n2c-3cc3cc(-c4cnc([C@@H]5CCCN5C(=O)[C@@H](NC(=O)OC)[C@@H]5CCOC(C)(C)C5)[nH]4)ccc32)[nH]1)C(C)C,,,,38,19,6,,6,329,7,,,4
COC(=O)N[C@H](C(=O)N1CCC[C@H]1c1ncc(-c2cc(F)c3c(c2)O[C@@H](c2nc4c(s2)CCC4)n2c-3cc3cc(-c4cnc([C@@H]5CCCN5C(=O)[C@@H](NC(=O)OC)[C@@H]5CCOC(C)(C)C5)[nH]4)ccc32)[nH]1)C(C)C,,,,13,174,5,,4,590,7,,,
CCc1ccc([C@@H]2Oc3cc(-c4cnc([C@@H]5CCCN5C(=O)[C@@H](NC(=O)OC)[C@@H]5CCOC(C)(C)C5)[nH]4)cc(F)c3-c3cc4cc(-c5cnc([C@@H]6CCCN6C(=O)[C@@H](NC(=O)OC)C(C)C)[nH]5)ccc4n32)s1,230,1.2,0.002,82,349,33,0.02,67,155,106,5.9,0.54,46
COC(=O)N[C@H](C(=O)N1CCC[C@H]1c1ncc(-c2cc(F)c3c(c2)O[C@@H](c2ccc(C(C)C)s2)n2c-3cc3cc(-c4cnc([C@@H]5CCCN5C(=O)[C@@H](NC(=O)OC)[C@@H]5CCOC(C)(C)C5)[nH]4)ccc32)[nH]1)C(C)C,800,2.7,0.004,6,38,4,0.1,5,36,6,9.6,0.3,4
CCCc1ccc([C@@H]2Oc3cc(-c4cnc([C@@H]5CCCN5C(=O)[C@@H](NC(=O)OC)C(C)C)[nH]4)cc(F)c3-c3cc4cc(-c5cnc([C@@H]6CCCN6C(=O)[C@@H](NC(=O)OC)[C@@H]6CCOC(C)(C)C6)[nH]5)ccc4n32)s1,,,,16,84,10,,9,78,11,,,6
COC(=O)N[C@H](C(=O)N1CCC[C@H]1c1ncc(-c2cc(F)c3c(c2)O[C@@H](c2ccc(C4CC4)s2)n2c-3cc3cc(-c4cnc([C@@H]5CCCN5C(=O)[C@@H](NC(=O)OC)C5CCO[C@H](C)C5)[nH]4)ccc32)[nH]1)C(C)C (stereo partly specified),210,1.4,0.001,7,14,4,0.025,4,9,10,4.7,0.66,3
COC(=O)N[C@H](C(=O)N1CCC[C@H]1c1ncc(-c2ccc3c(c2)cc2n3[C@H](c3ccc4c(c3)OCCC4)Oc3cc(-c4cnc([C@@H]5CCCN5C(=O)[C@@H](NC(=O)OC)C5CCOCC5)[nH]4)cc(F)c3-2)[nH]1)C(C)C,50,0.5,,3,5,2,0.01,3,8,2,1.9,1.14,1
CC[C@@H]1CC([C@H](NC(=O)OC)C(=O)N2CCC[C@H]2c2ncc(-c3ccc4c(c3)cc3n4[C@H](c4ccc(C5CC5)s4)Oc4cc(-c5cnc([C@@H]6CCCN6C(=O)[C@@H](NC(=O)OC)C(C)C)[nH]5)cc(F)c4-3)[nH]2)C[C@H](CC)O1 (stereo partly specified),,,,62,2700,17,,,642,,,,
